Columns and labels:
CCRF-CEM [1] = assay: In vitro effective compound concentration required to protect CEM/O cells against the cytopathogenicity of HIV-1; format: functional, cell-based; conditions: Homo sapiens
In short: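 CEM/0 cells at 250 000 cells/mL were infected with HIV-1 (~20 CCID50/mL) or HIV-2 strain ROD (~100 CCID50/mL), then mixed 1:1 with compound dilutions. After 4 days at 37 °C, giant cell formation was scored. EC50 is the concentration inhibiting HIV-induced giant cell formation by 50%. Values are means of 2–4 independent experiments.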

CCRF-CEM [2] = assay: In vitro effective compound concentration required to protect CEM/TK cells against the cytopathogenicity of HIV-2; conditions: Homo sapiens

Cc1cn([C@H]2C=C[C@@H](CO)O2)c(=O)[nH]c1=O [STAVUDINE]
EC50 (CCRF-CEM [1]): 0.651 µM
EC50 (CCRF-CEM [2]): 33 µM

— ChEMBL document CHEMBL1132285, “The presence of substituents on the aryl moiety of the aryl phosphoramidate derivative of d4T enhances anti-HIV efficacy in cell culture: A structure-activity relationship” (J Med Chem, 1999)
